Data: ChEMBL document CHEMBL1158283, “Four new bioactive manzamine-type alkaloids from the Philippine marine sponge Xestospongia ashmorica” (1996)
≈ marks a conversion by molar mass, not a printed value.

Assays:
Type in all cases: functional
[1] = tested on: Spodoptera littoralis; test: Insecticidal activity against Spodoptera littoralis neonate larvae assessed as inhibition of larval growth at 132 ppm administered with artificial diet after 6 days by chronic feeding experiment relative to control; settings: 144 h
Summary of the method: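 Neonate S. littoralis larvae (n = 20) from a laboratory colony, fed artificial diet spiked at 132 ppm for 6 days; survival and weight of surviving larvae recorded and expressed as growth inhibition versus untreated controls.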

[2] = tested on: L5178Y; test: Cytotoxicity against mouse L5178Y cells after 72 hrs by MTT assay; settings: read-out: ED50 (the source's name)
Summary of the method: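 L5178y mouse lymphoma cells in Eagle's MEM plus 10% horse serum, roller tube culture; cultures started at 5×1000 cells/mL, exposed to 0.3–20 μg/mL, incubated 72 h at 37 °C. Growth assessed by MTT assay and by cell counting; ED50 reported in μg/mL.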

[3] = tested on: Staphylococcus aureus; test: Antibacterial activity against Staphylococcus aureus ATCC 25923 at 100 ug after 24 hrs by agar plate diffusion assay; settings: ATCC 25923, 24 h, read-out: IZ
Summary of the method: (§1)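 Sterile susceptibility disks (5 mm diameter) loaded with 100 μg compound, placed on agar plates seeded with test bacterium (B. subtilis 168, S. aureus ATCC 25923, E. coli ATCC 25922); plates incubated 24 h at 37 °C, then inhibition zone diameter read.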

[4] = tested on: Bacillus subtilis; test: Antibacterial activity against Bacillus subtilis 168 at 100 ug after 24 hrs by agar plate diffusion assay; settings: Bacillus subtilis, 168, 24 h; read-out: IZ; summary of the method: as §1
[5] = tested on: Spodoptera littoralis; test: Insecticidal activity against Spodoptera littoralis neonate larvae assessed as inhibition of larval growth drug administered with artificial diet after 6 days by chronic feeding experiment
Summary of the method: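 Dose-response feeding assay: neonate S. littoralis larvae (n = 20) held 6 days on artificial diet spiked at 26–132 ppm; survival and surviving-larva weights compared with controls, ED50 (ppm) derived by probit analysis of the dose-response curve.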

Row | Structure (SMILES) | inhibition at 132 ppm [1] [%] | EC50 [2] [mg/L] | zone of inhibition at 100 µg/disc [3] [mm] | zone of inhibition at 100 µg/disc [4] [mm] | ED50 [5] [ppm]
1 | [O-][n+]1ccc2c([nH]c3ccccc32)c1C1=C[C@@]2(O)CC/C=C\CCCCN3CC[C@@H]1[C@]1(C[C@@H]4/C=C\CCCCN4[C@H]12)C3 | 9.5 | 1.6 (≈ 2.83 µM) | – | – | –
2 | [O-][n+]1ccc2c([nH]c3ccccc32)c1C1=C[C@@]2(O)CC/C=C\CCCCN3CC[C@@H]1[C@]1(CC/C=C\CCCCN[C@H]12)C3 | 16.2 | 3.2 (≈ 5.65 µM) | – | – | –
3 | [O-][N+]1=C(C2=C[C@@]3(O)CC/C=C\CCCCN4CC[C@@H]2[C@]2(C[C@@H]5/C=C\CCCCN5[C@H]23)C4)c2[nH]c3ccccc3c2CC1 | 26.4 | 1.6 (≈ 2.82 µM) | – | – | –
4 | O[C@]12C=C(c3nccc4c3[nH]c3ccccc34)C3CCN(CCCC/C=C\CC1)C[C@@]31C[C@]34CC[C@H](CCCN3[C@H]12)O4 (some centres undefined) [6-Deoxymanzamine X] | 18.5 | 1.8 (≈ 3.19 µM) | – | – | –
5 | O[C@]12C=C(c3nccc4c3[nH]c3ccccc34)[C@@H]3CCN(CCCC/C=C\CC1)C[C@@]31C[C@@H]3/C=C\CCCCN3[C@H]12 [MANZAMINE A] | 80 | 1.8 (≈ 3.28 µM) | 7 | 7 | 35
6 | O=C1CCCN2[C@@H](CC1)C[C@]13CN4CCCC/C=C\CC[C@](O)(C=C(c5nccc6c5[nH]c5ccccc56)C1CC4)[C@H]23 (some centres undefined) [MANZAMINE E] | 0 | 6.6 (≈ 11.7 µM) | – | – | –
7 | O=C1CCCN2[C@@H](CC1)C[C@]13CN4CCCC/C=C\CC[C@](O)(C=C(c5nccc6c5[nH]c5c(O)cccc56)C1CC4)[C@H]23 (some centres undefined) [MANZAMINE F] | 50.6 | 2.3 (≈ 3.96 µM) | – | – | –
8 | O[C@]12C=C(c3nccc4c3[nH]c3ccccc34)[C@@H]3CCN(CCCC/C=C\CC1)C[C@@]31CC/C=C\CCCCN[C@H]12 [MANZAMINE J] | 2 | 25 (≈ 45.4 µM) | – | – | –
